Data as given in ChEMBL document CHEMBL3272050, “Prostaglandin prodrugs. 5.1 Prostaglandin E2 ethylene ketal” (J Med Chem, 1977).
Blank lines part the entries; values can stand above or below the molecule they belong to. Activity calls are given as the source filed them. The calls are words filed in the database; no cut-off is given here.

How the values were obtained:
[1] = Chemical stability of the compound assessed as formation of prostaglandin E2 at 6.31 x 10^-4 M at pH 2.08 at 25 degC by HPLC analysis; type: physicochemical; details: buffer, pH 2.08, 631 µM
Summary of the method: (§1)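 Ketal incubated at 25 ± 0.5 °C, pH 2.0–6.5, in 0.1 M buffers (HCl, chloroacetic, acetic, succinic, phosphoric) with ionic strength set to 0.10 M by KCl. Initial ketal was 0.25 mg/mL at pH 2.0–3.5 and 0.50 mg/mL at pH 4.5–6.5. Timed aliquots were EtOAc-extracted for HPLC at 263 nm, quantified by peak-area ratios against calibration mixtures, and first-order rate constants fitted.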

[2] = Chemical stability of the compound assessed as half life of formation of prostaglandin E2 at pH 2 at 25 degC by HPLC analysis; type: physicochemical; details: buffer; summary of the method: as §1
[3] = test system: Rhesus monkey; experiment: Increase of amplitude of uterine contractions in rhesus monkey at 16.87 mg, po administered on 100th day of pregnancy; type: functional, organism-based; details: Macaca mulatta
Summary of the method: (§2)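 Female rhesus monkeys on day 100 of pregnancy received an oral dose of 5.62 or 16.87 mg in 0.1 M THAM buffer, pH 8.5. Uterine contraction frequency and amplitude (mmHg) were recorded through an open-ended catheter in the amniotic cavity and compared with pretreatment activity.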

[4] = test system: Rhesus monkey; experiment: Increase of amplitude of uterine contractions in rhesus monkey at 5.62 mg, po administered on 100th day of pregnancy; type: functional, Macaca mulatta; summary of the method: as §2
[5] = test system: Rhesus monkey; experiment: Increase of uterine contractions in rhesus monkey at 16.87 mg, po administered on 100th day of pregnancy; type: functional, organism-based; details: Macaca mulatta; summary of the method: as §2
[6] = Drug metabolism assessed as disappearance of compound at pH 3.5 at 25 degC by HPLC analysis; type: physicochemical; details: read-out: Drug metabolism; summary of the method: as §1
[7] = Chemical stability of the compound assessed as formation of prostaglandin E2 at 12.61 x 10^-4 M at pH 6.50 at 25 degC by HPLC analysis; type: physicochemical; details: buffer, pH 6.5, 1261 µM; summary of the method: as §1
[8] = test system: Rhesus monkey; experiment: Increase of uterine motility in rhesus monkey at 5.62 mg, po administered on 100th day of pregnancy; type: functional, organism-based; details: Macaca mulatta; summary of the method: as §2
[9] = Chemical stability of the compound assessed as formation of prostaglandin E2 at pH 2.08 to 6.50 at 25 degC by HPLC analysis; type: physicochemical; details: buffer; summary of the method: as §1
[10] = Chemical stability of the compound assessed as formation of prostaglandin E2 at 6.31 x 10^-4 M at pH 2.99 at 25 degC by HPLC analysis; type: physicochemical; details: buffer, pH 2.99, 631 µM; summary of the method: as §1
[11] = test system: Rhesus monkey; experiment: Increase of uterine contractions in rhesus monkey at 5.62 mg, po administered on 100th day of pregnancy; type: functional, organism-based; details: Macaca mulatta; summary of the method: as §2
[12] = Chemical stability of the compound assessed as formation of prostaglandin E2 at 12.61 x 10^-4 M at pH 4.53 at 25 degC by HPLC analysis; type: physicochemical; details: buffer, pH 4.53, 1261 µM; summary of the method: as §1
[13] = Chemical stability of the compound assessed as formation of prostaglandin E2 at 12.61 x 10^-4 M at pH 5.50 at 25 degC by HPLC analysis; type: physicochemical; details: buffer, pH 5.5, 1261 µM; summary of the method: as §1
[14] = Chemical stability of the compound assessed as formation of prostaglandin E2 at 6.31 x 10^-4 M at pH 3.50 at 25 degC by HPLC analysis; type: physicochemical; details: buffer, pH 3.5, 631 µM; summary of the method: as §1
[15] = Chemical stability of the compound assessed as formation of prostaglandin A2 at pH 5.50; type: physicochemical; details: buffer, pH 5.5
[16] = Chemical stability of the compound assessed as formation of prostaglandin A2 at pH 6.50; type: physicochemical; details: buffer, pH 6.5
[17] = Chemical stability of the compound assessed as formation of prostaglandin A2 at pH 3.50; type: physicochemical; details: buffer, pH 3.5
[18] = Chemical stability of the compound assessed as formation of prostaglandin A2 at pH 2.99; type: physicochemical; details: buffer
[19] = Chemical stability of the compound assessed as formation of prostaglandin A2 at 6.31 x 10^-4 M at pH 3.50 at 25 degC by HPLC analysis; type: physicochemical; details: buffer, pH 3.5, 631 µM; summary of the method: as §1
[20] = Chemical stability of the compound assessed as half life of formation of prostaglandin A2 at pH 2 at 25 degC by HPLC analysis; type: physicochemical; details: buffer; summary of the method: as §1
[21] = Chemical stability of the compound assessed as formation of prostaglandin A2 at pH 2.08; type: physicochemical; details: buffer
[22] = Chemical stability of the compound assessed as formation of prostaglandin A2 at pH 4.53; type: physicochemical; details: buffer
[23] = Chemical stability of the compound assessed as formation of prostaglandin A2 at 12.61 x 10^-4 M at pH 4.53 at 25 degC by HPLC analysis; type: physicochemical; details: buffer, pH 4.53, 1261 µM; summary of the method: as §1

K [1]: 1.93 ×10⁻⁴ /s | t1/2 [2]: 1 h | degraded [6]: 70% | K [7]: 2.58 ×10⁻⁸ /s | K [9]: 2.24 ×10⁻² /s/M | K [10]: 2.29 ×10⁻⁵ /s | K [12]: 7.61 ×10⁻⁷ /s | K [13]: 1.71 ×10⁻⁷ /s | K [14]: 5.78 ×10⁻⁶ /s
Compound: CCCCC[C@H](O)/C=C/[C@H]1[C@H](O)CC2(OCCO2)[C@@H]1C/C=C\CCCC(=O)O
Activity [3]: Active | Activity [4]: 7 mmHg | Activity [5]: Active | Activity [8]: Active | Activity [11]: Active

K [15]: 4 ×10⁻⁷ /s | K [16]: 5.3 ×10⁻⁷ /s | K [17]: 2.3 ×10⁻⁷ /s | K [18]: 2.8 ×10⁻⁷ /s | K [19]: 5.8 ×10⁻⁷ /s | t1/2 [20]: 336 h | K [21]: 5.8 ×10⁻⁷ /s | K [22]: 3.1 ×10⁻⁷ /s | K [23]: 3.36 ×10⁻⁷ /s
Compound: CCCCC[C@H](O)/C=C/[C@H]1[C@H](O)CC(=O)[C@@H]1C/C=C\CCCC(=O)O [DINOPROSTONE]
